Results collected from several papers.
Each line is one published result; the experiments were not run side by side.

| SMILES | target or system | test | test system | setting | quantity | result |
| --- | --- | --- | --- | --- | --- | --- |
| c1ccc(-c2nc(N3CCCC3c3ccccn3)c3ccccc3n2)nc1 (stereo not shown) |  |  | PAMPA | 10 µM, 3 h, pH 7.4 | Papp | 21.4 ×10⁻⁶ cm/s |
| CC1(C)CC[C@]2(C)CC[C@]3(C)[C@H]4CC=C5[C@@H](CC[C@H](O)C5(C)C)[C@]4(C)CC[C@@]3(C)[C@@H]2C1 | HCT-116 | cell growth or viability, WST-1 |  |  | IC50 | 66.5 µM |
| c1ccc(C2CCN(c3nc(-c4cnn5c4CCCC5)nc4ccccc34)C2)nc1 (stereo not shown) |  |  | PAMPA | 10 µM, 3 h, pH 7.4 | Papp | 36.7 ×10⁻⁶ cm/s |
| CCCCCCCCCCCCCCCCOP(=O)([O-])OCC[N+](C)(C)C | DH82 | cell growth or viability, MTS |  | 24 h | CC50 | > 20 µM |
| Cn1ccnc1CNc1nc(-c2ccccn2)nc2ccccc12 |  |  | PAMPA | 10 µM, 3 h, pH 7.4 | Papp | 27 ×10⁻⁶ cm/s |
| CCOC(=O)[C@@]12C[C@@H]1[C@@H](n1ccc3c(NC)nc(C#Cc4ccc(Cl)s4)nc31)[C@H](O)[C@@H]2O |  |  | male Sprague-Dawley rat, plasma | oral, 1 mg/kg | AUC(0-t) | 34 ng·h/mL |
| CC(C)Nc1ccnc(Nc2cccc(-c3cc[nH]n3)c2)n1 |  |  | PAMPA | 50 nM, 30 min | Papp | 1740 ×10⁻⁶ cm/s |
| CC(=O)O[C@@H]1c2c(ccc3ccc(=O)oc23)OC(C)(C)[C@@H]1OC(=O)C1(C)OC1C (stereo partly shown) | HCT-116 | cell growth or viability, WST-1 |  |  | IC50 | 49.9 µM |
| COC(=O)c1c(C)ncn1CC(c1c[nH]c2ccc(C)cc12)c1c[nH]c2ccc(C)cc12 | DH82 | cell growth or viability, MTS |  | 24 h | CC50 | > 20 µM |
| CONc1ccnc(Nc2cccc(-c3cccnc3)c2)n1 |  |  | PAMPA | 50 nM, 30 min | Papp | 1300 ×10⁻⁶ cm/s |
